Test results from ChEMBL document CHEMBL4842317, “Discovery of novel 3-hydroxyandrosta-5,7-Diene-17-Carboxylic acid derivatives as anti-inflammatory bowel diseases (IBD) agents” (Eur J Med Chem, 2021).
Active and inactive are the calls of the source. No cut-off for these calls is given here.

Tests used:
Mus musculus [1] = assay: Antiinflammatory activity against DSS-induced colitis C57BL/6 mouse model assessed as reduction in scores of stool consistency and bleeding at 25 to 100 mg/kg, ip administered for 7 days by immunohistochemistry analysis; assay type: functional, organism-based; conditions: dose 25-100 mg/kg, time 7.0 day
RAW264.7 [2] = assay: Inhibition of PI3K/Akt signaling in mouse RAW264.7 cells assessed as inhibition of LPS-induced NFkappB p-p65 accumulation at 1.25 uM in presence of LPS by western blot analysis; assay type: cell-based
Method in brief: (§1)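 Lysates of LPS-stimulated RAW 264.7 cells (20–30 μg protein) are run on 10% SDS-PAGE, blotted, blocked with 5% milk, probed overnight at 4 °C (1:5,000), then detected with HRP secondary and ECL. Actin, GAPDH or H3 (nuclear fraction) serve as loading controls, with densitometry ratios. Blots are representative of three independent experiments; mean + SD (n = 3).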

Mus musculus [3] = assay: Antiinflammatory activity against DSS-induced colitis C57BL/6 mouse assessed as decrease in IL-1beta level in colon at 25 mg/kg, ip administered for 7 days; assay type: functional, organism-based; conditions: time 7.0 day
Method in brief: (§2)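 Male C57BL/6 mice, 6 weeks old, 5 per group, given 3.5% DSS solution plus daily intraperitoneal drug (100 μL, in saline/castor oil/ethanol/DMSO 70:10:15:5) for 7 days. Colons collected after sacrifice. IL-1β is normalised per milligram of colonic protein. p-IκB-α and p-p65 in colonic protein are measured by Western blot. Bars give mean + SD.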

Mus musculus [4] = assay: Antiinflammatory activity against DSS-induced colitis C57BL/6 mouse model assessed as colon with intact structure with few inflammatory cells at 50 to 100 mg/kg, ip administered for 7 days by hematoxylin and eosin staining based microscopic analysis; assay type: functional, organism-based; conditions: dose 50-100 mg/kg, time 7.0 day
Method in brief: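 DSS colitis (3.5% DSS, male C57BL/6 mice, n=5 per group) with 7-day intraperitoneal dosing in saline/castor oil/ethanol/DMSO vehicle. Colons are fixed in formalin, paraffin-embedded and stained with H&E (viewed at 200X). Separately, sections undergo CD86 immunohistochemistry (citrate antigen retrieval, 3% H2O2 block, 1:200 primary and HRP secondary, hematoxylin counterstain) viewed at 400X.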

Mus musculus [5] = assay: Antiinflammatory activity against DSS-induced colitis C57BL/6 mouse assessed as decrease in p-p65 level in colon at 25 mg/kg, ip administered for 7 days by western blot analysis; assay type: functional, organism-based; conditions: time 7.0 day; method in brief: as §2
RAW264.7 [6] = assay: Antiinflammatory activity against mouse RAW264.7 cells assessed as inhibition of LPS-induced MCP-1 mRNA expression at 20 uM in presence of LPS by qRT-PCR analysis; assay type: functional, cell-based
Method in brief: (§3)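 RAW 264.7 cells are grown 12 h in six-well plates, then exposed to LPS (100 ng/ml) plus compound for 8 h. Reverse transcription is followed by SYBR Green qPCR with GAPDH as internal control. Relative expression is calculated by 2^-ΔΔCT versus the untreated control. Mean + SD from three independent experiments.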

RAW264.7 [7] = assay: Antiinflammatory activity against mouse RAW264.7 cells assessed as inhibition of LPS-induced iNOS mRNA expression incubated for 8 hrs in presence of LPS by qRT-PCR analysis; assay type: functional, cell-based; conditions: dose 0.31-20 µM; method in brief: as §3
RAW264.7 [8] = assay: Antiinflammatory activity against mouse RAW264.7 cells assessed as decrease in LPS-induced IL-6 mRNA expression at 20 uM in presence of LPS by qRT-PCR analysis; assay type: functional, cell-based; method in brief: as §3
Mus musculus [9] = assay: Antiinflammatory activity against DSS-induced colitis C57BL/6 mouse assessed as decrease in p-IkB alpha level in colon at 25 mg/kg, ip administered for 7 days by western blot analysis; assay type: functional, organism-based; conditions: time 7.0 day; method in brief: as §2
Mus musculus [10] = assay: Antiinflammatory activity against DSS-induced colitis C57BL/6 mouse assessed as decrease in p-IkB alpha level in colon at 50 mg/kg, ip administered for 7 days by western blot analysis; assay type: functional, organism-based; conditions: time 7.0 day; method in brief: as §2
RAW264.7 [11] = assay: Antiinflammatory activity against mouse RAW264.7 cells assessed as inhibition of LPS-induced iNOS mRNA expression at 20 uM incubated for 8 hrs in presence of LPS by qRT-PCR analysis; assay type: functional, cell-based; method in brief: as §3
RAW264.7 [12] = assay: Antiinflammatory activity against mouse RAW264.7 cells assessed as decrease in LPS-induced TNF-alpha mRNA expression at 20 uM in presence of LPS by qRT-PCR analysis; assay type: functional, cell-based; method in brief: as §3
Mus musculus [13] = assay: Antiinflammatory activity against DSS-induced colitis C57BL/6 mouse model assessed as attenuation of colon length shortening at 25 mg/kg, ip administered for 7 days; assay type: functional, organism-based; conditions: time 7.0 day
Method in brief: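 Male C57BL/6 mice, 6 weeks old, 5 per group, given 3.5% DSS in drinking solution with intraperitoneal drug in saline/castor oil/ethanol/DMSO (70:10:15:5) daily for 7 days. Colons are photographed after sacrifice by cervical dislocation for gross assessment.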

RAW264.7 [14] = assay: Antiinflammatory activity against mouse RAW264.7 cells assessed as inhibition of LPS-induced COX2 mRNA expression at 20 uM incubated for 8 hrs in presence of LPS by qRT-PCR analysis; assay type: functional, cell-based; method in brief: as §3
RAW264.7 [15] = assay: Cytotoxicity against mouse RAW264.7 cells assessed as reduction in cell viability at 3 to 100 uM incubated for 24 hrs in presence of LPS by MTT assay; assay type: cell-based; conditions: raw264.7, 24 h, dose 3-100 µM
Method in brief: (§4)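 RAW 264.7 cells are seeded at 1.0 × 10^4 per well and incubated overnight. Compounds are added at concentrations from 100 μM downward, with or without LPS (100 ng/mL), for 24 h. MTT (0.5 mg/mL) is added for 4 h and the formazan is dissolved in DMSO for the read-out.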

Mus musculus [16] = assay: Antiinflammatory activity against DSS-induced colitis C57BL/6 mouse assessed as decrease in p-p65 level in colon at 50 mg/kg, ip administered for 7 days by western blot analysis; assay type: functional, organism-based; conditions: time 7.0 day; method in brief: as §2
RAW264.7 [17] = assay: Antiinflammatory activity against mouse RAW264.7 cells assessed as inhibition of LPS-induced IL-1 beta production measured after 24 hrs in presence of LPS by ELISA; assay type: functional, cell-based; conditions: dose 0.31-20 µM
Method in brief: (§5)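 RAW 264.7 cells are seeded at 2 × 10^5 per well, grown 12 h, and given 100 ng/mL LPS with compound at 0.31 to 20 μM for 24 h. Supernatant IL-1β and IL-6 are quantified by ELISA. Mean + SD, n = 3.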

RAW264.7 [18] = assay: Cytotoxicity against mouse RAW264.7 cells assessed as reduction in cell viability at 3 to 100 uM incubated for 24 hrs by MTT assay; assay type: cell-based; conditions: raw264.7, 24 h, dose 3-100 µM; method in brief: as §4
RAW264.7 [19] = assay: Antiinflammatory activity against mouse RAW264.7 cells assessed as decrease in LPS-induced NF-kappB mRNA expression in presence of LPS by qRT-PCR analysis; assay type: functional, cell-based; conditions: dose 0.31-20 µM; method in brief: as §3
RAW264.7 [20] = assay: Inhibition of PI3K/Akt signaling in mouse RAW264.7 cells assessed as inhibition of LPS-induced NFkappB p-p65 accumulation in presence of LPS by western blot analysis; assay type: cell-based; conditions: dose 0.31-20 µM; method in brief: as §1
RAW264.7 [21] = assay: Antiinflammatory activity against mouse RAW264.7 cells assessed as inhibition of LPS-induced IL-6 production measured after 24 hrs in presence of LPS by ELISA; assay type: functional, cell-based; conditions: dose 0.31-20 µM; method in brief: as §5
RAW264.7 [22] = assay: Antiinflammatory activity against mouse RAW264.7 cells assessed as inhibition of LPS-induced COX2 mRNA expression incubated for 8 hrs in presence of LPS by qRT-PCR analysis; assay type: functional, cell-based; conditions: dose 0.31-20 µM; method in brief: as §3

Which Activity (Mus musculus [1]) does the source give for C[C@]12CC[C@H]3[C@@H](CC=C4C[C@@H](O)CC[C@@]43C)[C@@H]1CC[C@@H]2C(=O)n1ccnc1 here?
Its Activity is “Active”.

And the inhibition (RAW264.7 [2])?
Its inhibition is “Active”.

And the Activity (Mus musculus [3])?
Its Activity is “Active”.

What about the Activity (Mus musculus [4]) of the same molecule?
Its Activity is “Active”.

What about the Activity (Mus musculus [5]) of the same molecule?
Its Activity is “Active”.

What about the Activity (RAW264.7 [6]) of the same molecule?
The Activity was “Active”.

And the Activity (RAW264.7 [7])?
The Activity was “Dose-Dependent Effect”.

And the Activity (RAW264.7 [8])?
Its Activity is “Active”.

What about the Activity (Mus musculus [9]) of the same molecule?
Its Activity is “Active”.

And the Activity (Mus musculus [10])?
Its Activity is “Active”.

What about the Activity (RAW264.7 [11]) of the same molecule?
Its Activity is “Active”.

What about the Activity (RAW264.7 [12]) of the same molecule?
The Activity was “inactive”.

What about the Activity (Mus musculus [13]) of the same molecule?
The Activity was “Active”.

What about the Activity (RAW264.7 [14]) of the same molecule?
The Activity was “Active”.

What about the Activity (RAW264.7 [15]) of the same molecule?
The Activity was “Non-Toxic”.

What about the Activity (Mus musculus [16]) of the same molecule?
The Activity was “Active”.

What about the Activity (RAW264.7 [17]) of the same molecule?
Its Activity is “Dose-Dependent Effect”.

And the Activity (RAW264.7 [18])?
The Activity was “Non-Toxic”.

And the Activity (RAW264.7 [19])?
Its Activity is “Dose-Dependent Effect”.

And the inhibition (RAW264.7 [20])?
Its inhibition is “Dose-Dependent Effect”.

And the Activity (RAW264.7 [21])?
The Activity was “Dose-Dependent Effect”.

What about the Activity (RAW264.7 [22]) of the same molecule?
The Activity was “Dose-Dependent Effect”.
